Results: ChEMBL document CHEMBL1131320, “Role of the C(6)-hydroxy group in bicyclomycin: synthesis, structure, and chemical, biochemical, and biological properties” (1998)
Converted amounts (≈) assume the structure as drawn.

Experiments:
[1] = test system: Escherichia coli; test: The compound was tested for minimum inhibitory concentration (MIC) against Escherichia coli W3350 cells; format: functional
Outline: (§1)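 Filter-disk assay; MIC taken as the average minimum inhibitory concentration from duplicate tests.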

[2] = test system: Escherichia coli; test: The compound was tested for the % inhibition of transcription termination (TT) activity in Escherichia coli-rho at 100 uM; format: functional
Outline: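 Rho-dependent transcription termination (Platt method), at pH 7.9 with [α-³²P]UTP label and purified E. coli rho. Percent termination is read at 100 µM.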

[3] = test system: Escherichia coli; test: The compound was tested for the concentration to inhibit 50% of transcription termination activity in Escherichia coli-rho and is expressed in I50.; format: functional
Outline: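 Rho-dependent transcription termination following Platt and co-workers, at pH 7.9 with [α-³²P]UTP and rho purified from E. coli AR120/p39-AS. I50 is the average 50% inhibition concentration from duplicate tests.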

[4] = target: Transcription termination factor rho (Escherichia coli) (UniProt P0AG30); test: The compound was tested for the concentration to inhibit 50% of ATPase activity
Chain of Transcription termination factor rho (Escherichia coli) (P0AG30 whole entry, looked up): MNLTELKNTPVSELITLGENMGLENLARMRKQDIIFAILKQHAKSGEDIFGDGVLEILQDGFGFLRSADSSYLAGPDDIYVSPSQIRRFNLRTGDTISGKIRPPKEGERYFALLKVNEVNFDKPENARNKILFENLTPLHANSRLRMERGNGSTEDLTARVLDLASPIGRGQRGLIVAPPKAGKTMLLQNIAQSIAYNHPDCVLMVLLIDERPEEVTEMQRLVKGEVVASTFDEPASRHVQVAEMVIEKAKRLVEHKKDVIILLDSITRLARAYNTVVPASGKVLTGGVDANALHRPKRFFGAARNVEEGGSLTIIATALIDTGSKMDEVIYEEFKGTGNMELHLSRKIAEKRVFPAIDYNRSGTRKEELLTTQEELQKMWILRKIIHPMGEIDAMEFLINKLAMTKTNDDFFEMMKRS

[5] = target: Transcription termination factor rho (Escherichia coli) (UniProt P0AG30); test: The compound was tested for the % inhibition of rho poly(C)-stimulated ATPase activity at 400 uM
[6] = test system: Escherichia coli; test: The compound was tested for minimum inhibitory concentration (MIC) against Escherichia coli W3350 cells.; format: functional; outline: as §1
[7] = test system: Escherichia coli; test: The compound was tested for the % inhibition of rho poly(C)-stimulated ATPase activity at 400 uM; format: functional
Outline: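 Poly(C)-dependent ATPase of purified E. coli rho (AR120/p39-AS overexpression, Lowry-quantified), run at pH 7.9 with [γ-³²P]ATP. Percent inhibition is read at 400 µM alongside a concurrently run parent-antibiotic reference.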

`C=C1CCOC2([C@@H](O)[C@@](C)(O)CO)NC(=O)[C@@]1(N(C)OC)NC2=O` showed an MIC ([1]; read-out: MIC) greater than 32 µg/mL, an inhibition at 100 µM [2] of 0% and an I50 [3] greater than 100 µM. The I50 [4] was greater than 400 and the inhibition [5] was 7%.
Work on `C=C1CCOC2([C@@H](O)[C@@](C)(O)CO)NC(=O)[C@@]1(NOC)NC2=O` yielded an MIC ([1]; read-out: MIC) greater than 32 µg/mL, an inhibition at 100 µM [2] of 0% and an I50 [3] greater than 100 µM. For the same molecule, the I50 [4] was greater than 400 and the inhibition [5] was 13%.
Work on `C=C1CCOC2([C@@H](O)[C@@](C)(O)CO)NC(=O)[C@@]1(O)NC2=O` yielded an MIC [1] of 250 µg/mL (≈ 827 µM), an inhibition at 100 µM [2] of 100% and an I50 [3] of 5 µM.
With `C=C1CCOC2([C@@H](O)[C@@](C)(O)CO)NC(=O)[C@@]1(N(C)O)NC2=O` the MIC ([1]; read-out: MIC) was greater than 32 µg/mL, the inhibition at 100 µM [2] was 0% and the I50 [3] was greater than 100 µM. The I50 [4] was greater than 400 and the inhibition [5] was 16%.
Molecule `C=C1CCOC2([C@@H](O)[C@@](C)(O)CO)NC(=O)[C@@]1(NC(C)=O)NC2=O` has an MIC ([1]; read-out: MIC) greater than 32 µg/mL, an inhibition at 100 µM [2] of 1% and an I50 [3] greater than 100 µM. It also gave an I50 [4] greater than 400 and an inhibition [5] of 15%.
`C=C1CCOC2([C@@H](O)[C@@](C)(O)CO)NC(=O)[C@@]1(NO)NC2=O` was tested, and the MIC ([1]; read-out: MIC) was greater than 32 µg/mL, the inhibition at 100 µM [2] was 22% and the I50 [3] was greater than 100 µM. For the same molecule, the I50 [4] was greater than 400 and the inhibition [5] was 45%.
Work on `C=C1CCOC2([C@@H](O)[C@@](C)(O)CO)NC(=O)[C@@]1(S)NC2=O` yielded an MIC ([1]; read-out: MIC) greater than 32 µg/mL, an inhibition at 100 µM [2] of 8% and an I50 [3] greater than 100 µM. The I50 [4] was greater than 400 and the inhibition [5] was 28%.
`C=C1CCOC2([C@@H](O)[C@@](C)(O)CO)NC(=O)[C@@]1(N(C)C)NC2=O` was tested, and the MIC [6] was greater than 32 µg/mL, the inhibition at 100 µM [2] was 1% and the I50 [3] was greater than 100 µM. For the same molecule, the I50 [4] was greater than 400 and the inhibition [5] was 1%.
For `C=C1CCOC2([C@@H](O)[C@@](C)(O)CO)NC(=O)[C@@]1(NC)NC2=O`, the MIC ([1]; read-out: MIC) was greater than 32 µg/mL, the inhibition at 100 µM [2] was 2% and the I50 [3] was greater than 100 µM. It also gave an I50 [4] greater than 400 and an inhibition [5] of 3%.
`C=C1CCOC2([C@@H](O)[C@@](C)(O)CO)NC(=O)[C@@]1(N)NC2=O` gave an MIC [6] greater than 32 µg/mL, an inhibition at 400 µM [7] of 17% and an inhibition at 100 µM [2] of 5%. For the same molecule, the I50 [3] was greater than 100 µM and the I50 [4] was greater than 400.
